In PMC9668306 (Science Advances, 2022):
Entries after “also recorded” stand apart in the source; their conditions may differ.

Key:
[1] = cited from earlier work
[2] = GI tissue homogenate stability and DON release; assay type: in vitro ADME, C57BL/6/CES1-/- mouse; settings: C57BL/6/CES1-/-, mouse, GI tissue (jejunum) homogenate, pH 7.4
[3] = Metabolite identification; assay type: in vitro ADME, mouse; settings: 60-min incubation
[4] = Plasma stability, human plasma; assay type: in vitro ADME; settings: % remaining at 60 minutes, 37°C
[5] = Plasma stability, WT mouse plasma; assay type: in vitro ADME, WT C57BL/6 mouse; settings: C57BL/6, mouse
[6] = target: T1, glutaminase enzyme (GLS-1) (Homo sapiens, UniProt O94925); assay: GLS-1 inhibition, [3H]-glutamine radiolabel enzymatic assay; assay type: biochemical
T1 sequence (O94925 55-669): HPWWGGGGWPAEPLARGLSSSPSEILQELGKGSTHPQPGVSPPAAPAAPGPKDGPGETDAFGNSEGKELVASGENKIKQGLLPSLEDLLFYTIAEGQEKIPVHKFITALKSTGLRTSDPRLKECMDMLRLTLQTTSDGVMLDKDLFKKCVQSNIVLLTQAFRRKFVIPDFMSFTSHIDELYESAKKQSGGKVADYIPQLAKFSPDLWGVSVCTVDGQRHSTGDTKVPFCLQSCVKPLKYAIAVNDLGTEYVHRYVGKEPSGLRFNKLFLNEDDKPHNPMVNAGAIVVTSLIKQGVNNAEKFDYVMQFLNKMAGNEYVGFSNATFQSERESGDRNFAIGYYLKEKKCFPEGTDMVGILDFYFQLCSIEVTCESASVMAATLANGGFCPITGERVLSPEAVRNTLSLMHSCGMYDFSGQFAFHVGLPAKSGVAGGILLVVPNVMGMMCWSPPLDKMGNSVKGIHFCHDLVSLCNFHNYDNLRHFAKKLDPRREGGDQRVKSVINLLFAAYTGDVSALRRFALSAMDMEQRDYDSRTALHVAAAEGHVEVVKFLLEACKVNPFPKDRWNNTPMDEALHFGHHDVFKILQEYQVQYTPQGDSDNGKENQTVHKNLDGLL

[7] = target: T2, GLS-1 (Mus musculus, UniProt D3Z7P3); assay: Tumor target engagement: tumor GLS-1 activity; assay type: in vivo, C57BL/6/CES1-/- mice; settings: EL4 tumor, 1 hour after s.c. dose
T2 sequence (D3Z7P3 55-674): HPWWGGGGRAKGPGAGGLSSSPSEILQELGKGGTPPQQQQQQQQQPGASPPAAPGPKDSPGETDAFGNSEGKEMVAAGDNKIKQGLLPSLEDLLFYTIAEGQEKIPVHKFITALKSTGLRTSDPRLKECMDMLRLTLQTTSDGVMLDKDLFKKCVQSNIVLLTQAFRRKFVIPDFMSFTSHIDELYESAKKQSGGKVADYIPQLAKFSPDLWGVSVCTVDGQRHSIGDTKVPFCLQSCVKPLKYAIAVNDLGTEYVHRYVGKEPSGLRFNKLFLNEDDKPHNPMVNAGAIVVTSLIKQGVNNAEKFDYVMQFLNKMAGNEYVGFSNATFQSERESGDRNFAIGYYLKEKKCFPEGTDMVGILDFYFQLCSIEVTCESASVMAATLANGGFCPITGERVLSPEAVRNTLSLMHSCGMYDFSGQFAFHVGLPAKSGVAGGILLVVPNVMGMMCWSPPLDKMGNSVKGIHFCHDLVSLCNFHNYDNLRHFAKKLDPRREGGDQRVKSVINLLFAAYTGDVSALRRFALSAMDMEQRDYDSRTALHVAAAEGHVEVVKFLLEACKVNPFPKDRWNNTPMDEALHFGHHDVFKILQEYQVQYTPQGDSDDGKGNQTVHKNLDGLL
In short: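 Test compound was dosed s.c. to EL4 tumor-bearing CES1−/− mice, and tumors were harvested 1 h post-dose. Tumor GLS-1 activity was quantified with a radiolabel-based enzymatic assay.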

[8] = Intestinal S9 fraction stability and DON release; assay type: in vitro ADME; settings: human
In short: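 Test compound at 10 μM was incubated with intestinal S9 fraction (final protein 1 mg/ml) at 37°C on an orbital shaker for 1 h, in triplicate. Reactions were quenched with three volumes of acetonitrile containing internal standard.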

[9] = system: FGAR; assay: Tumor target engagement: tumor FGAR; assay type: in vivo, C57BL/6/CES1-/- mice; settings: EL4 tumor, 1 hour after s.c. dose (DRP-104 2.6 mg/kg, DON 0.3 mg/kg)
[10] = PK of DRP-104, DON and M1 in EL4 tumor-bearing mice; assay type: in vivo, C57BL/6/CES1-/- mice; settings: for intact DRP-104 concentration: BLQ = below the limit of quantitation
[11] = Tolerability, subcutaneous dosing cohort; assay type: in vivo, C57BL/6/CES1-/- mice; settings: 0.1, 0.3 and 1 mg/kg DON eq. subcutaneously
In short: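 EL4 tumour-bearing CES1−/− mice (0.3 × 10^6 cells s.c., right flank) received test compound at 0.1, 0.3 or 1 mg/kg DON equivalent s.c., 5 days/week. Tumour volume and body weight were recorded during dosing, with GI histology assessed alongside.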

[12] = system: MC38 tumors; assay: Anti-PD-1 combination study, MC38 tumors; assay type: in vivo, C57BL/6/CES1-/- mice; settings: MC38 tumor-bearing mice, same regimens
In short: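 Mice (4 male, 3 female per group, n = 7) got 5 × 10^5 MC38 cells s.c. in the right flank and were randomised at about 400 mm3 (about day 10). Arms: vehicle; anti-PD-1 100 μg i.p. on days 10, 12, 14 and 16; test compound 0.8 mg/kg s.c., 5 days/week for 4 weeks; combination. Endpoint: tumour >4000 mm3, ulceration, necrosis or functional deficit.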

[13] = Tolerability, intravenous cohort; assay type: in vivo, C57BL/6/CES1-/- mice
In short: (§1)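 EL4 cells (0.3 × 10^6) were given s.c. in the right flank. At a mean tumour volume of about 400 mm3, mice were randomised (n = 8) to vehicle, parent drug 1 mg/kg or test compound 1 mg/kg DON equivalent, i.v., 5 days/week for 2 weeks. Tumour volume (calipers, […]), body weight and mortality were tracked; euthanasia followed IACUC tumour-volume or weight-loss guidelines.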

[14] = system: MC38 tumors; assay: CD8 depletion study, MC38 tumors; assay type: in vivo, C57BL/6/CES1-/- mice; settings: MC38, CD8+ T cell-depleting antibodies versus isotype
In short: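 MC38-bearing CES1−/− mice received anti-mouse CD8β (clone 53-5.8) or rat IgG1 isotype (clone HRPN), 5 mg/kg, the day before implantation, the day after and weekly thereafter; depletion was checked by flow cytometry. Test compound was given at 0.3 mg/kg DON equivalent s.c., 5 days/week, and individual tumour growth was followed.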

[15] = Body weight in MC38 anti-PD-1 combination study; assay type: in vivo, C57BL/6/CES1-/- mice; settings: MC38 tumor-bearing mice, throughout the experiment
[16] = GI histopathology and scoring; assay type: in vivo, C57BL/6/CES1-/- mice; settings: for GI histology (in words): 1 mg/kg DON eq. IV, end of treatment
[17] = target: T3, recombinant CES1 enzyme (Homo sapiens, UniProt P23141); assay: Recombinant CES1 enzyme stability; assay type: in vitro ADME; settings: 20 μM, enzyme 10 μg/ml, up to 3 hours
T3 sequence (P23141 18-567): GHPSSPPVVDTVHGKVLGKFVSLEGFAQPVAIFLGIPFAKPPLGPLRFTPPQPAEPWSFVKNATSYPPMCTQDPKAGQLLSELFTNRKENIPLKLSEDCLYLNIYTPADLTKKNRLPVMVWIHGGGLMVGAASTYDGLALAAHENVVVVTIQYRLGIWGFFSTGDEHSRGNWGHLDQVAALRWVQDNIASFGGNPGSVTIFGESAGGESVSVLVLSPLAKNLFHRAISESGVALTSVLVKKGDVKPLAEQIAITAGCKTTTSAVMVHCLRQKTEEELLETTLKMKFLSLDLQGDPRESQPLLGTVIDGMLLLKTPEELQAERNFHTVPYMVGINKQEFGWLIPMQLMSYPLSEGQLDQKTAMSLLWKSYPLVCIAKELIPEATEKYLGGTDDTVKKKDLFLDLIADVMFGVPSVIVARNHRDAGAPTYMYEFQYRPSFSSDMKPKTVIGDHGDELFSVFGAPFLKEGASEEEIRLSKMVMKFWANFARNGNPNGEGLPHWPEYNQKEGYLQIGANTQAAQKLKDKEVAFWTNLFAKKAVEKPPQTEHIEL

[18] = DRP-104 stability in EL4 tumor homogenate with protease/esterase inhibitors; assay type: in vitro ADME, mouse; settings: no inhibitor, time 1 h
[19] = system: EL4 tumors; assay: Antitumor efficacy, subcutaneous dosing cohort, EL4 tumors; assay type: in vivo, C57BL/6/CES1-/- mice; settings: 0.1, 0.3 and 1 mg/kg DON eq. subcutaneously, 5 days per week
In short: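 EL4 mouse lymphoma cells (0.3 × 10^6) were injected s.c. into the right flank of male and female C57BL/6/CES1−/− mice aged 6–8 weeks (25–30 g). Test compound was given s.c. at 0.1, 0.3 or 1 mg/kg DON equivalent, 5 days/week. Tumor length and width were measured by caliper, with volume = […]. Body weight and GI histology were tracked in parallel.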

[20] = system: P493B lymphoma cells; assay: P493B lymphoma cell viability assay; assay type: cell-based; settings: 72 h
[21] = system: EL4 tumors; assay: Antitumor efficacy, intravenous cohort, EL4 tumors; assay type: in vivo, C57BL/6/CES1-/- mice; settings: 1 mg/kg DON eq. intravenously, 5 days per week for 2 weeks
In short: as §1

[22] = system: EL4 tumors; assay: 13C5-glutamine flux analysis in EL4 tumors; assay type: in vivo, CES1-/- mice; settings: 0.3 mg/kg DON eq. s.c., vehicle 19.99%
[23] = Complete blood count; assay type: in vivo, C57BL/6/CES1-/- mice; settings: Avg of 3 animals, 1 mg/kg (eq.) iv, normal range 1.06-56.08
In short: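 In the EL4 i.v. cohort (vehicle, parent drug or test compound at 1 mg/kg DON equivalent, 5 days/week for 2 weeks), mice remaining at the end of treatment were sacrificed and blood was collected for a complete blood count.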

[24] = 31 of 47 patients who received 2 weeks or more of DON therapy; cited from earlier work

SMILES: COc1ccc(/C=C\c2cc(OC)c(OC)c(OC)c2)cc1OP(=O)(O)O [CA4P, combretastatin A4 phosphate]
- tumor versus plasma delivery (in words) [1]: two- to threefold

SMILES: CC(=O)N[C@@H](Cc1c[nH]c2ccccc12)C(=O)N[C@@H](CCC(=O)C=[N+]=[N-])C(=O)OC(C)C [DRP-104, isopropyl(S)-2-((S)-2-acetamido-3-(1H-indol-3-yl)-propanamido)-6-diazo-5-oxo-hexanoate]
- remaining at 1 h, 20 μM [2]: 0%
- metabolites found (MET-ID) ([3]; GI tissue homogenate): only the M1 metabolite
- metabolites found (MET-ID) ([3]; tumor homogenate): both DON and M1 metabolite
- remaining at 1 h, 20 μM [4]: > 90%
- remaining at 1 h, 20 μM [5]: 0%
- inhibition of GLS-1 (in words) ([6]; intact compound): inactive
- tumor GLS-1 activity versus vehicle (in words) [7]: significant inhibition of tumor GLS-1 activity
- remaining at 1 h, 10 μM [8]: 0%
- tumor FGAR increase versus vehicle [9]: > 80 fold
- intact DRP-104 concentration ([10]; GI tissue): no DRP-104 was observed
- AUC0-t ([10]; plasma, after DRP-104 2.6 mg/kg s.c., 2.6 mg/kg): 0.65 nmol hour/ml or nmol hour/g
- intact DRP-104 concentration ([10]; tumor): no DRP-104 was observed
- overt toxicity (in words) [11]: No overt signs of toxicity
- survival (in words) [12]: enhanced survival compared to vehicle
- deaths (in words) ([13]; 1 mg/kg DON eq. intravenously): no deaths were observed
- body weight (in words) ([13]; 1 mg/kg DON eq. intravenously, 5 days per week for 2 weeks): maintained their body weight
- dependence of efficacy on CD8+ T cells (in words) [14]: completely dependent
- effect on body weight (in words) [15]: no substantial effect on body weight
- GI histology (in words) [16]: improvement in all these parameters
- GI morphology (in words) ([16]; 1 mg/kg DON eq. subcutaneously): mild lymphocytic infiltration
- GI morphology (in words) ([16]; 0.1 and 0.3 mg/kg DON eq. subcutaneously): normal
- metabolism by recombinant CES1 (in words) [17]: CES1 was capable of metabolizing DRP-104 to M1 metabolite
- % DRP-104 remaining [18]: 0%
- tumor growth (in words) [19]: dose-dependent inhibition of tumor growth; also recorded: complete tumor regression at the higher two doses
- EC50 [20]: 10 ± 1.9 µM
- tumor response (in words) [21]: complete regression of the tumor
- M+5 isotopologue share of the total glutamate pool [22]: 14.66%

SMILES: [N-]=[N+]=CC(=O)CC[C@H](N)C(=O)O [DON, 6-Diazo-5-oxo-L-norleucine, reference compound]
- WBC [23]: 0.93 ± 0.18 K/uL
- IC50 [6]: 10 ± 0.3 µM
- tumor GLS-1 activity versus vehicle (in words) [7]: significant inhibition of tumor GLS-1 activity
- tumor FGAR increase versus vehicle [9]: > 80 fold
- patients with stable disease or regression [24]: 66%
- body weight reduction ([13]; 1 mg/kg intravenously, 5 days per week for 2 weeks): 20 to 30%
- mice that required euthanasia based on IACUC weight loss guidelines ([13]; 1 mg/kg intravenously, 5 days/week for 2 weeks): 63%
- GI histology (in words) [16]: severe GI toxicity
- EC50 [20]: 4 ± 0.6 µM
- tumor response (in words) [21]: complete regression of the tumor

SMILES: CCCCCOC(=O)Nc1nc(=O)n([C@@H]2O[C@H](C)[C@@H](O)[C@H]2O)cc1F [capecitabine]
- average 5-fluorouracil concentration in tumor versus adjacent healthy tissue [1]: 3.2 fold
